Assay results: ChEMBL document CHEMBL1159064 (J Med Chem, 2010)
The source made the active and inactive calls. The rule behind the calls is not given here.

Experiments:
[1] = molecular target: T1, 5-hydroxytryptamine receptor 1A (Homo sapiens, UniProt P08908); experiment: Displacement of [3H]8-OH-DPAT from 5HT1A receptor expressed in CHO cells by liquid scintillation counting; assay type: cell-based
T1 sequence (P08908 whole entry): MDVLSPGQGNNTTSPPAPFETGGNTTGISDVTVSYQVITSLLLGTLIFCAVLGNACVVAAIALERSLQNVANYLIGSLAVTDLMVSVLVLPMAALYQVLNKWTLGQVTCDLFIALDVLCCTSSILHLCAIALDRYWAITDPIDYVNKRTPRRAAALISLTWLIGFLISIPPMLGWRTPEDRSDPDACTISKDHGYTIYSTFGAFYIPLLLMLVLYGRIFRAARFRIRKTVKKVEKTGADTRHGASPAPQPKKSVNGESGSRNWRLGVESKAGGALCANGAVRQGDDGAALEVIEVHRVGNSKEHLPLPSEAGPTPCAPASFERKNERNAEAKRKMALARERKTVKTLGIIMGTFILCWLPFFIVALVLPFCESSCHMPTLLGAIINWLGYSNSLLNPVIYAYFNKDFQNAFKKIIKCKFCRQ
Method in brief: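 Binding buffer 50 mM Tris, 4 mM MgCl2, pH 7.4. Nonspecific binding defined with 10 μM of a selective 5-HT1A antagonist. GF/B filtration with cold Tris/EDTA wash, scintillation counting. IC50/Ki by sigmoidal nonlinear regression. Mean of 5-6 experiments.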

D(1A) dopamine receptor = D(1A) dopamine receptor (Homo sapiens, UniProt P21728); experiment: Displacement of [3H]SCH23390 from dopamine D1 receptor expressed in HEK293 cells by liquid scintillation counting; assay type: cell-based
Method in brief: (§1)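 Membranes from stably transfected HEK293 cells (15 μg/tube) expressing D1 (radioligand [3H]SCH23390) or D2 (radioligand [3H]spiperone), 0.7 nM radioligand, compound 1 nM–100 μM, duplicate tubes, 50 min at 30 °C. Buffer 50 mM Tris, 4 mM MgCl2, pH 7.4. Nonspecific binding with 10 μM SCH23390 (D1) or spiperone (D2). GF/B filtration, scintillation counting. Ki by sigmoidal nonlinear regression.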

D(2) dopamine receptor = D(2) dopamine receptor (Homo sapiens, UniProt P14416); experiment: Displacement of [3H]spiperone from dopamine D2 receptor expressed in HEK293 cells by liquid scintillation counting; assay type: cell-based; method in brief: as §1
[2] = molecular target: T2, 5-hydroxytryptamine receptor 1A (Homo sapiens) (UniProt P08908); experiment: Agonist activity at 5HT1A receptor expressed in CHO cells assessed as stimulation of [35S]GTPgamma binding relative to control; assay type: functional, cell-based
T2 sequence (whole entry): T1 sequence (P08908 whole entry)

[3] = molecular target: T1, 5-hydroxytryptamine receptor 1A; experiment: Agonist activity at 5HT1A receptor expressed in CHO cells assessed as stimulation of [35S]GTPgamma binding; assay type: functional, cell-based
[4] = molecular target: T2, 5-hydroxytryptamine receptor 1A (Homo sapiens); experiment: Antagonist activity at 5HT1A receptor expressed in CHO cells assessed as inhibition of 5-HT-stimulated [35S]GTPgamma binding relative to control; assay type: functional, cell-based
[5] = molecular target: T1, 5-hydroxytryptamine receptor 1A; experiment: […] activity at 5HT1A receptor expressed in CHO cells assessed as inhibition of 5-HT-stimulated [35S]GTPgamma binding; assay type: functional, cell-based
Rattus norvegicus [6] = experiment: Increase in ventral tegmental area dopaminergic neuron bursting level in D2-like receptor antagonist raclopride-pretreated Sprague-Dawley rat at 1 mg/kg, iv relative to untreated control; assay type: functional, organism-based; set-up: dose 1 mg/kg
Rattus norvegicus [7] = experiment: Increase in ventral tegmental area dopaminergic neuron firing rate in D2-like receptor antagonist raclopride-pretreated Sprague-Dawley rat at 1 mg/kg, iv in presence of 5HT1A receptor antagonist WAY-100635 administered post compound dose; assay type: functional, organism-based; set-up: dose 1 mg/kg
Rattus norvegicus [8] = experiment: Increase in ventral tegmental area dopaminergic neuron bursting level in D2-like receptor antagonist raclopride-pretreated Sprague-Dawley rat at 1 mg/kg, iv in presence of 5HT1A receptor antagonist WAY-100635 administered post compound dose; assay type: functional, organism-based; set-up: dose 1 mg/kg
Rattus norvegicus [9] = experiment: Increase in ventral tegmental area dopaminergic neuron firing rate in D2-like receptor antagonist raclopride-pretreated Sprague-Dawley rat at 1 mg/kg, iv in pretreated with 5HT1A receptor antagonist WAY-100635; assay type: functional, organism-based; set-up: dose 1 mg/kg
Rattus norvegicus [10] = experiment: Increase in ventral tegmental area dopaminergic neuron bursting level in D2-like receptor antagonist raclopride-pretreated Sprague-Dawley rat at 1 mg/kg, iv in pretreated with 5HT1A receptor antagonist WAY-100635; assay type: functional, organism-based; set-up: dose 1 mg/kg
Rattus norvegicus [11] = experiment: Anxiolytic effect in Sprague-Dawley rat assessed as increase in number of entries at open arm at 3 mg/kg, ip pretreated for 1 hr by elevated plus maze test; assay type: functional, organism-based; set-up: dose 3 mg/kg
Method in brief: (§2)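 Male rats, 250-300 g, given saline or test compound ip (1.0 or 3.0 mg/kg) 1 h before the maze. Two open and two closed arms (40 cm walls), 50 × 10 cm arms, raised 50 cm. Rat placed on centre facing a closed arm and allowed 5 min to explore. Video tracking recorded open-arm entries and time. Mean ± SE, n = 7-9; comparison to the saline group.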

Rattus norvegicus [12] = experiment: Anxiolytic effect in Sprague-Dawley rat assessed as increase in time spent at open arm at 3 mg/kg, ip pretreated for 1 hr by elevated plus maze test; assay type: functional, organism-based; set-up: dose 3 mg/kg; method in brief: as §2
Rattus norvegicus [13] = experiment: Anxiolytic effect in Sprague-Dawley rat assessed as increase in number of entries at open arm at 1 mg/kg, ip pretreated for 1 hr by elevated plus maze test; assay type: functional, organism-based; set-up: dose 1 mg/kg; method in brief: as §2
Rattus norvegicus [14] = experiment: Anxiolytic effect in Sprague-Dawley rat assessed as increase in time spent at open arm at 1 mg/kg, ip pretreated for 1 hr by elevated plus maze test; assay type: functional, organism-based; set-up: dose 1 mg/kg; method in brief: as §2

D(1A) dopamine receptor, sequence (P21728 whole entry): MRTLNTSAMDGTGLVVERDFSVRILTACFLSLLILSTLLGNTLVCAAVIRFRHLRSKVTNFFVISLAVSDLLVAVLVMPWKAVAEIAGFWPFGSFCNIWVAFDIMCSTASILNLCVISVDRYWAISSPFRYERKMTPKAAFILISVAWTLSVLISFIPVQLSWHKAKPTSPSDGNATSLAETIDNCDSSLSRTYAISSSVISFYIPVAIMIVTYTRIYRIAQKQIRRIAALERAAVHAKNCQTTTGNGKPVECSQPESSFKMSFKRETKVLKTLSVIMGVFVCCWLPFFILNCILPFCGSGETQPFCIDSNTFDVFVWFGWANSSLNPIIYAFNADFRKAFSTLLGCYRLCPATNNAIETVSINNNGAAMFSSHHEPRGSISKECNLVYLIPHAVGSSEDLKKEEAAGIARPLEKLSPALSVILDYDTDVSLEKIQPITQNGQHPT
D(2) dopamine receptor, sequence (P14416 whole entry): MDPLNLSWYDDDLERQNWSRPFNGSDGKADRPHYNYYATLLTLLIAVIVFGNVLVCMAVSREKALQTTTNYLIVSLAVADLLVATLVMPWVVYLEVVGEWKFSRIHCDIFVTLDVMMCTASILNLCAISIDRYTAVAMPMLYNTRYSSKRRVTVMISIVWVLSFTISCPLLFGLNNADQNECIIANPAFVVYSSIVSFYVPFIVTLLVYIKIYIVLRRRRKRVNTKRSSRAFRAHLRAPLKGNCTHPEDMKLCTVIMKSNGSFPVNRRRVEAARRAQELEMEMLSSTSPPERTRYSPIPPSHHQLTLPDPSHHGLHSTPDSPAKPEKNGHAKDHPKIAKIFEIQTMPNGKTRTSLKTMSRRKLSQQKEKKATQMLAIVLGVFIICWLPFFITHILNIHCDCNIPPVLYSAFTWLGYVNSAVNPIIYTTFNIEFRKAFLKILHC

Structure (SMILES)	Ki ([1]; read-out: Ki) [nM]	Ki (D(1A) dopamine receptor) [nM]	Ki (D(2) dopamine receptor) [nM]	other results
C=CCOc1cccc2c1-c1cccc3c1[C@@H](C2)N(CCC)CC3	279	> 10000	> 10000	
CCCN1CCc2cccc3c2[C@H]1Cc1ccc2c(C)c(C)oc2c1-3	510	> 10000	> 10000	
CCCN1CCc2cccc3c2[C@H]1Cc1ccc2c(c1-3)OC(C)C2C (mixture of isomers)	90			
CCCN1CCc2cccc3c2[C@H]1Cc1cccc(OCC=C(C)C)c1-3	149	> 10000	> 10000	
C=CCOc1cccc2c1-c1cc(OC)cc3c1[C@@H](C2)N(C)CC3	66	> 10000	> 10000	
C=C(C)COc1cccc2c1-c1cccc3c1[C@@H](C2)N(CCC)CC3	373	> 10000	> 10000	
C#CCOc1cccc2c1-c1cccc3c1[C@@H](C2)N(C)CC3	14	> 10000	> 10000	Emax [2]: 73%; EC50 ([3]; read-out: EC50): 180 nM
CCCN1CCc2cccc3c2[C@H]1Cc1cccc(O)c1-3	45	> 10000		
C=CCc1ccc2c(c1O)-c1cc(OC)cc3c1[C@@H](C2)N(C)CC3	144	> 10000	> 10000	
CCCN1CCc2cccc3c2[C@H]1Cc1ccc2c(c1-3)OC(C)(C)C2	630	> 10000	> 10000	
C=CC(C)c1ccc(O)c2c1C[C@@H]1c3c(cccc3-2)CCN1CCC (mixture of isomers)	626			
CN1CCc2cccc3c2[C@H]1Cc1cccc(O)c1-3	49	61	208	
CC1Cc2ccc3c(c2O1)-c1cc(O)cc2c1[C@@H](C3)N(C)CC2 (mixture of isomers)	12			
C=C(C)Cc1ccc2c(c1O)-c1cccc3c1[C@@H](C2)N(CCC)CC3		> 10000	> 10000	Ki ([1]; cho): Not Active
COc1cc2c3c(c1)-c1c(O)cccc1C[C@H]3N(C)CC2	258	46	235	
C=CCc1ccc2c(c1O)-c1cccc3c1[C@@H](C2)N(C)CC3	135	> 10000	> 10000	

Structure (SMILES)	Ki ([1]; read-out: Ki) [nM]	Ki (D(1A) dopamine receptor) [nM]	Ki (D(2) dopamine receptor) [nM]	other results
NCCc1c[nH]c2ccc(O)cc12 [SEROTONIN]				Imax [4]: inactive; IC50 ([5]; cho): Not Active
C=CC(C)Oc1cccc2c1-c1cccc3c1[C@@H](C2)N(CCC)CC3 (mixture of isomers)	> 10000			
CCCN1CCc2cccc3c2[C@H]1Cc1ccc2cc(C)oc2c1-3	320	> 10000	> 10000	
C#CCOc1cccc2c1-c1cccc3c1[C@@H](C2)N(CCC)CC3	55	> 10000	> 10000	
C=CCOc1cccc2c1-c1cccc3c1[C@@H](C2)N(C)CC3	12	> 10000	> 10000	Emax [2]: 61%; EC50 ([3]; read-out: EC50): 56 nM; Imax [4]: 100%; IC50 ([5]; read-out: IC50): 323 nM
C[C@@H]1Cc2ccc3c(c2O1)-c1cccc2c1[C@@H](C3)N(C)CC2 (relative stereo)	3.1	> 10000	> 10000	Emax [2]: 127%; EC50 ([3]; read-out: EC50): 86 nM; Imax [4]: inactive; IC50 ([5]; cho): Not Active; Activity (Rattus norvegicus [6]): Active; Activity (Rattus norvegicus [7]): inactive; Activity (Rattus norvegicus [8]): inactive; Activity (Rattus norvegicus [9]): inactive; Activity (Rattus norvegicus [10]): inactive; Activity (Rattus norvegicus [11]): Active; Activity (Rattus norvegicus [12]): Active
CCCN1CCc2cccc3c2[C@H]1Cc1ccc2c(c1-3)OC(C)C2 (mixture of isomers)	340			
CC1Cc2ccc3c(c2O1)-c1cccc2c1[C@@H](C3)N(C)CC2 (mixture of isomers)	6.7	> 10000	> 10000	Emax [2]: inactive; EC50 ([3]; cho): Not Active; Imax [4]: 100%; IC50 ([5]; read-out: IC50): 323 nM
CCCN1CCc2cccc3c2[C@H]1Cc1c(CC=C(C)C)ccc(O)c1-3		> 10000	> 10000	Ki ([1]; cho): Not Active
C=CCc1ccc2c(c1O)-c1cccc3c1[C@@H](C2)N(CCC)CC3	793	> 10000	> 10000	
C/C=C/COc1cccc2c1-c1cccc3c1[C@@H](C2)N(CCC)CC3	11			
C=CC(C)c1ccc2c(c1O)-c1cccc3c1[C@@H](C2)N(CCC)CC3 (mixture of isomers)	> 10000			
Cc1cc2ccc3c(c2o1)-c1cccc2c1[C@@H](C3)N(C)CC2	29	> 10000	> 10000	
CC#CCOc1cccc2c1-c1cccc3c1[C@@H](C2)N(CCC)CC3	125	> 10000	> 10000	
C[C@H]1Cc2ccc3c(c2O1)-c1cccc2c1[C@@H](C3)N(C)CC2 (relative stereo)	45.3	> 10000	> 10000	Emax [2]: inactive; EC50 ([3]; cho): Not Active; Imax [4]: 100%; IC50 ([5]; read-out: IC50): 18 nM; Activity (Rattus norvegicus [11]): inactive; Activity (Rattus norvegicus [12]): inactive; Activity (Rattus norvegicus [13]): inactive; Activity (Rattus norvegicus [14]): inactive
